Sampled rows, rich in hits. Any-hit rate of the full collection: about 3.2%.
GASC-1 inh: blocks human GASC-1 demethylase activity. Q9H3R0. GST-JMJD2C(1-420) H3K9me3 demethylation, DELFIA europium. inhibition, % at 2.35 µM. actives 0.069% (n = 330,000);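 active = more than half of a compound's replicate wells show inhibition beyond 50%, single wells judged on their own value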;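 note: signal counts dimethyl H3K9 product captured on neutravidin plate; 0% = median of DMSO wells and 100% = 0.3 times that DMSO median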
Target sequence (Q9H3R0 1-420 limits assumed): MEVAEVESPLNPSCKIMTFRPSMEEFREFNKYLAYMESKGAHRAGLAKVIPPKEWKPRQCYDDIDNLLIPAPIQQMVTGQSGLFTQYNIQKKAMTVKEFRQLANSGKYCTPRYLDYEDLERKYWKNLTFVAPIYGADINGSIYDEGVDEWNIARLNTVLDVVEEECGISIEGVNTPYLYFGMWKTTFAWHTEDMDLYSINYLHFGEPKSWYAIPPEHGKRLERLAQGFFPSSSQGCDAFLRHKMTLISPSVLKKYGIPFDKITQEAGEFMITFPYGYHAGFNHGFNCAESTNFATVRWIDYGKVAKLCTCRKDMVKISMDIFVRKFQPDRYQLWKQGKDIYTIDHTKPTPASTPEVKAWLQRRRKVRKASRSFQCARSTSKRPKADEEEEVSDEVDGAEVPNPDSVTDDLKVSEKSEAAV
NR2E3 ag-1: agonists of human nuclear receptor NR2E3; Q9Y5X4; GST-NR2E3/biotin-RetCOR TR-FRET, 1536-well; inhibition of corepressor binding, % at 4.78 µM; actives 0.12% (n = 320,000); AID 2300;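 active = percent inhibition above the cutoff of mean plus 3 SD of all tested compounds, set per screening campaign, cut at about 20% in these data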;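 note: 0% = DMSO wells and 100% = biotin wells as full block of FRET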
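Material: NR2E3–RetCOR corepressor complex / Amount: 1.35 nM GST-NR2E3 / Medium: Tris pH 7.5 / Compound: single nominal compound dose of 4.8 µM / Incubation: 5 h at 4 °C / Technique: TR-FRET, Eu(K)-anti-GST donor, streptavidin-D2 acceptor, ex 340, em 617/671 nm / Read-out basis: percent loss of FRET ratio relative to control wells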
DAX1 inh-1: NR0B1 (DAX1) inhibition. P51843. HEK293 Gal4-DAX1 luciferase reporter, luminescence. inhibition, % at 6.75 µM. actives 0.99% (n = 340,000). AID 504766;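 active = inhibition above the mean over all tested compounds plus 3 SD, cut at about 4.2% in these data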;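 note: 0% = DAX1-transfected cells with DMSO and 100% = empty-vector control cells with DMSO; inhibition shows as a rise in luminescence from relieved DAX1 repression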
Target sequence (P51843 207-470 limits assumed): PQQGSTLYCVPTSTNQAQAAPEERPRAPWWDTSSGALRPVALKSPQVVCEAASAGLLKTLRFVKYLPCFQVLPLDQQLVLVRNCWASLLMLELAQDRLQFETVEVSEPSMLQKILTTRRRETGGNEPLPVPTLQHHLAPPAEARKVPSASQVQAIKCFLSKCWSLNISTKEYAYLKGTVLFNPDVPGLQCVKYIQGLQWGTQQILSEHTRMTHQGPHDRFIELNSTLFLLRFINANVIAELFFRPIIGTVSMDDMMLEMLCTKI
NR2E3 ag-2: agonists of human NR2E3 nuclear receptor; Q9Y5X4; CHO-S Gal4-NCOR/VP16-NR2E3 two-hybrid, luciferase; inhibition of corepressor binding, % at 3.98 µM; actives 0.35% (n = 360,000); AID 602229;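 active = inhibition above the mean of all tested compounds plus 3 SD, cut at about 70% in these data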;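 note: 0% = DMSO with NR2E3 transfected cells and 100% = cells lacking NR2E3 construct; higher means lower luciferase signal from less NR2E3 corepressor binding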
SMARCA2 act: increases SMARCA2 function in MMTV reporter cells. AID 652017. activation, % at 9.1 µM. actives 1% (n = 370,000). MG213 cells, MMTV-luciferase reporter, dexamethasone, overnight; in the data active = activation above about 7.8%;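 note: 0% = vehicle wells and 100% = reference activator wells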
DAX1 inh-2: inhibitors of DAX1 repression of SF-1 activated StAR promoter; HEK293T StAR-luciferase reporter, SF-1/DAX-1 repression relief; actives 1.1% (n = 370,000); inhibition, % at 6.8 µM; AID 652010;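 active = inhibition above the mean over all tested compounds plus 3 SD, cut at about 3.6% in these data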;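 note: 0% = DAX-1 cells with DMSO and 100% = cells lacking DAX-1 with DMSO; higher inhibition means more luminescence from relief of DAX-1 repression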
NR2E3 ag confirm: confirmation of human NR2E3 agonists | inhibition, % at 3.98 µM | actives 51% (n = 2,300) | CHO-S mammalian two-hybrid NR2E3-NCOR, luciferase luminescence | shares compounds with NR2E3 ag-2;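 active = average inhibition above a cutoff equal to the mean inhibition of all tested compounds plus one SD, cut at about 70% in these data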;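 note: 0% = DMSO in NR2E3 cells and 100% = DMSO in cells lacking NR2E3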
GAL4-VP16 luc: counter-screen for NR2E3 agonists: GAL4-VP16 reporter inhibitors; CHO-S GAL4-VP16 luciferase reporter, luminescence; actives 29% (n = 2,300); shares compounds with NR2E3 ag-2; inhibition, % at 3.98 µM;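 active = mean inhibition above a cutoff equal to the average over all tested compounds plus one standard deviation, cut at about 70% in these data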;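 note: luciferase from a UAS reporter driven by GAL4-VP16 transactivation; 0% = DMSO with VP16-transfected cells and 100% = DMSO with cells lacking VP16; higher means less reporter light so more repression of VP16 activity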
An asterisk follows results filed as active; . = no result given.

SMILES	GASC-1 inh	NR2E3 ag-1	DAX1 inh-1	NR2E3 ag-2	SMARCA2 act	DAX1 inh-2	NR2E3 ag confirm	GAL4-VP16 luc
O=C(Nc1ccc2c(c1)OCO2)c1ccncc1	-4	2	1	-9	2	0	.	.
CC(=O)Nc1ccc(OCc2cccc3ccccc23)cc1	0	1	-4	48	-8	0	47	44
CCCn1nnnc1NC(=O)c1cc(Br)ccc1OC	4	0	1	4	1	0	.	.
COc1ccc(NC(=O)c2csc3c2CCCC3)cc1	2	-4	2	-161	.	.	.	.
C=CCn1c(SCC(=O)Nc2sccc2C(N)=O)nc2sc(CC)cc2c1=O	-3	2	-2	59	-4	-2	62	57
COc1cc(Cl)ccc1OCc1cc(C(=O)NCC(C)(C)N2CCOCC2)no1	-11	.	-1	-52	2	1	.	.
Cc1ccc(S(=O)(=O)NCc2ccncc2)c(C)c1C	-3	3	-3	80*	-7	-3	94*	85*
Cc1cc(-c2nnc(SCC(=O)Nc3ccccc3C(F)(F)F)o2)c(C)n1-c1ccccc1	2	-1	-1	50	-4	-2	29	-8
CCOC(=O)CC[C@@H]1CC[C@]2(CCCN(C(=O)C(C)(C)C)C2)O1	.	.	.	.	1	0	.	.
CCCCc1ccc(S(=O)(=O)NCCc2ccncc2)cc1	-7	1	-1	70	-1	-3	73*	65
O=C(Nc1c(-c2ccc(C(F)(F)F)cc2)nc2ncccn12)c1ccc(F)cc1	.	.	.	.	-3	-1	.	.
Oc1ccc(CCNc2ncnc3ccc(Cl)cc23)cc1	-9	1	-4	91*	-7	-5	93*	87*
CN=Cc1sc2ccccc2c1O	10	-2	1	-17	-2	0	.	.
C=C(C(=O)c1ccccc1)C(NC(C)(C)C)c1ccccc1 (stereo not given)	.	.	-6	92*	-12	-8	78*	29
O=C(NCCNc1ccnc2cc(Cl)ccc12)c1ccccc1F	-14	0	-5	64	-2	-2	54	57
Cc1sc(NC(=O)CN2CCOCC2)nc1-c1ccc2c(c1)CCN2S(=O)(=O)c1ccccc1	10	3	-2	56	-7	-3	85*	71*
COC(=O)[C@]12C[C@H](CC(=O)N3CCSCC3)C(=O)N(CCC3=CCCCC3)C1=C[C@H](C(C)C)O[C@@H]2C1CC1	.	.	.	.	7	-1	.	.
CN(CC(=O)Nc1ccccc1Cl)C(=O)c1cccc(S(=O)(=O)N2CCN(c3ccccc3)CC2)c1	.	.	-4	63	-4	-4	82*	63
Cc1cccc(N2CCN(S(=O)(=O)c3ccc(-c4ccc(=O)[nH]n4)o3)CC2)c1C	-2	-4	2	18	-4	-1	.	.
CC(C)N(C)c1ncnc2c1ncn2[C@H]1CN(Cc2ccc(-c3ccccc3)cc2)C[C@@H](CO)O1	.	.	.	55	-2	-1	31	26
COC(=O)[C@]12C[C@H](CC(=O)NCC34CC5CC(CC(C5)C3)C4)C(=O)N(Cc3ccccc3)C1=C[C@H](COCc1ccccc1)O[C@@H]2C	.	.	.	.	3	1	.	.
CC12CCC(C(=O)N(CSC(=S)N/N=C\c3ccccc3O)C1=O)C2(C)C (stereo not given)	10	4	0	91*	2	-1	-8	-38
OCC1OC(n2ccc3c2ncn2ncnc32)C(O)C1O (stereo not given)	.	.	-1	57	-4	-3	7	13
C[C@@H]1N[C@H]2N(C1=O)c1ccccc1[C@@]21C[C@@H]2C(=O)N[C@](C)(O1)c1nc3ccccc3c(=O)n12	.	.	.	.	-1	-1	.	.
Cc1cc(Nc2nc3ccccc3[nH]c2=O)n(-c2ccccc2)n1	.	-1	-2	52	-5	-1	40	22
SMILES	GASC-1 inh	NR2E3 ag-1	DAX1 inh-1	NR2E3 ag-2	SMARCA2 act	DAX1 inh-2	NR2E3 ag confirm	GAL4-VP16 luc
O=C(c1ccccc1)c1ccc(Cn2cc(-c3ccccc3)nn2)cc1	5	-3	-3	64	-2	-2	84*	64
CN(c1ccccc1)S(=O)(=O)c1cccc(NC(=O)CSc2nncs2)c1	-2	3	-4	70	-3	-2	66	76*
CN(C)S(=O)(=O)N1CCC(Oc2ccc(C(=O)NC3Cc4ccccc4C3)cc2)CC1	3	1	-1	-33	1	-1	.	.
CC(Oc1ccc(Br)cc1)c1nc2c3ccccc3nc(=S)n2[nH]1 (stereo not given)	-18	-1	-1	83*	-3	-1	89*	41
Cc1ccc(C)c(NC(=O)C2CCCN2S(=O)(=O)c2cccc3cccnc23)c1 (stereo not given)	.	.	.	.	-1	-1	.	.
CC(=NNC(=S)N1CCCC1)c1ccccn1	.	.	-4	86*	-6	-6	-2	8
COc1ccc(-n2nc3ccccc3n2)cc1	-10	-1	1	-42	0	0	.	.
CCOC(=O)c1c(NC(=O)/C=C/C(=O)O)sc(C)c1-c1ccc(C(C)(C)C)cc1	18	0	0	53	-6	-2	51	8
COc1ccccc1C(=O)NC(CCSC)C(=O)NCc1ccncc1 (stereo not given)	13	0	0	12	-1	0	.	.
COc1ccc(/C=N\NC(=O)c2ccccc2Br)cc1COc1c(F)c(F)cc(F)c1F	-22	0	-1	49	-4	-2	35	51
CN1C(=O)N(C)c2cccc3cccc1c23	-11	1	-1	-20	-2	0	.	.
CC(C)c1cccc(-c2csc(C(C)(O)c3ccncc3)n2)c1 (stereo not given)	.	.	.	85*	-8	-3	93*	80*
O=C(Nc1ccc(S(=O)(=O)N2CCCC2)cc1)c1ccc(CN2CCc3ccccc3C2)cc1	-23	1	-4	54	-8	-3	67	66
CN1C[C@@H]2[C@@H]3C(=O)N(C)C(=O)[C@@H]3[C@](C)(C1=O)N2C(=O)c1ccc(F)cc1	.	.	0	-1	1	1	.	.
C=CCN(CC#Cc1ccc(C)cc1)Cc1ccc(OC)cc1OC	.	.	.	.	0	-1	.	.
CCSc1nsc(NC(=O)Nc2ccccc2F)n1	-1	-6	1	-175	3	0	.	.
Cc1cnc(NC(=O)C2CC(=O)N(c3cccc(Cl)c3)C2)s1 (stereo not given)	4	4	1	86*	1	1	100*	52

Assay outcomes from PubChem.
